Results: ChEMBL document CHEMBL4610035, “Synthesis and biological evaluation of novel 3-benzylcoumarin-imidazolium salts” (Bioorg Med Chem Lett, 2020)

How the values were obtained:
[1] = system: MCF7; assay: Antiproliferative activity against human MCF7 cells assessed as growth inhibition incubated up to 4 days by MTS assay; assay type: functional, cell-based; settings: MCF7, 96 h
Method in brief: (§1)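 Five human tumour cell lines were assayed by MTS. IC50 is the compound concentration that cuts optical density of treated cells by 50% relative to untreated cells. Mean of three independent determinations.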

[2] = system: A549; assay: Antiproliferative activity against human A549 cells assessed as growth inhibition incubated up to 4 days by MTS assay; assay type: functional, cell-based; settings: A549, 96 h; method in brief: as §1
[3] = system: SMMC-7721; assay: Antiproliferative activity against human SMMC7721 cells assessed as growth inhibition incubated up to 4 days by MTS assay; assay type: functional, cell-based; settings: SMMC-7721, 96 h; method in brief: as §1
[4] = system: HL-60; assay: Antiproliferative activity against human HL60 cells assessed as growth inhibition incubated up to 4 days by MTS assay; assay type: functional, cell-based; settings: HL-60, 96 h; method in brief: as §1
[5] = system: SW480; assay: Antiproliferative activity against human SW480 cells assessed as growth inhibition incubated up to 4 days by MTS assay; assay type: functional, cell-based; settings: SW480, 96 h; method in brief: as §1
[6] = system: MCF7; assay: Potency index, ratio of cisplatin IC50 to compound IC50 for antiproliferative activity against human MCF7 cells assessed as growth inhibition; assay type: functional
[7] = system: SW480; assay: Potency index, ratio of cisplatin IC50 to compound IC50 for antiproliferative activity against human SW480 cells assessed as growth inhibition; assay type: functional

O=C(C[n+]1ccn(C(c2ccccc2)c2cc3ccccc3oc2=O)c1)c1ccc(Br)cc1 (stereo not given)
IC50 [1]: > 20 µM | IC50 [2]: > 20 µM | IC50 [3]: > 20 µM | IC50 [4]: > 20 µM | IC50 [5]: > 20 µM

O=C(C[n+]1cn(C(c2ccccc2)c2cc3ccccc3oc2=O)c2ccccc21)c1ccc2ccccc2c1 (stereo not given)
IC50 [1]: 1.28 µM | IC50 [2]: 9.11 µM | IC50 [3]: 5.72 µM | IC50 [4]: 4.13 µM | IC50 [5]: 1.48 µM

O=C(C[n+]1ccn(C(c2ccccc2)c2cc3ccccc3oc2=O)c1)c1ccccc1 (stereo not given)
IC50 [1]: > 20 µM | IC50 [2]: > 20 µM | IC50 [3]: > 20 µM | IC50 [4]: > 20 µM | IC50 [5]: > 20 µM

COc1ccc(C(=O)C[n+]2cn(C(c3ccccc3)c3cc4ccccc4oc3=O)c3cc(C)c(C)cc32)cc1.[Br-] (stereo not given)
Ratio IC50 [6]: 6.2 | IC50 [1]: 1.58 µM | IC50 [2]: 5.65 µM | IC50 [3]: 4.72 µM | IC50 [4]: 1.55 µM | Ratio IC50 [7]: 22.2 | IC50 [5]: 0.36 µM

COc1ccc(C(=O)C[n+]2cn(C(c3ccccc3)c3cc4ccccc4oc3=O)c3ccccc32)cc1 (stereo not given)
IC50 [1]: 1.74 µM | IC50 [2]: > 20 µM | IC50 [3]: 8.84 µM | IC50 [4]: 7.13 µM | IC50 [5]: 4.82 µM

Cc1cc2c(cc1C)[n+](CC(=O)c1ccc(-c3ccccc3)cc1)cn2C(c1ccccc1)c1cc2ccccc2oc1=O (stereo not given)
IC50 [1]: 1.66 µM | IC50 [2]: 2.14 µM | IC50 [3]: 1.91 µM | IC50 [4]: 2.07 µM | IC50 [5]: 8.03 µM

Cc1n(C(c2ccccc2)c2cc3ccccc3oc2=O)c2ccccc2[n+]1CC(=O)c1ccc(Br)cc1 (stereo not given)
IC50 [1]: > 20 µM | IC50 [2]: > 20 µM | IC50 [3]: > 20 µM | IC50 [4]: > 20 µM | IC50 [5]: > 20 µM

O=C(C[n+]1cn(C(c2ccccc2)c2cc3ccccc3oc2=O)c2ccccc21)c1ccc(C(F)(F)F)cc1 (stereo not given)
IC50 [1]: 1.29 µM | IC50 [2]: 7.07 µM | IC50 [3]: 6.15 µM | IC50 [4]: 4.49 µM | IC50 [5]: 1.55 µM

COc1ccc(C(=O)C[n+]2ccn(C(c3ccccc3)c3cc4ccccc4oc3=O)c2)cc1 (stereo not given)
IC50 [1]: > 20 µM | IC50 [2]: > 20 µM | IC50 [3]: > 20 µM | IC50 [4]: > 20 µM | IC50 [5]: > 20 µM

O=C(C[n+]1ccn(C(c2ccccc2)c2cc3ccccc3oc2=O)c1)c1ccc(C(F)(F)F)cc1 (stereo not given)
IC50 [1]: > 20 µM | IC50 [2]: > 20 µM | IC50 [3]: > 20 µM | IC50 [4]: > 20 µM | IC50 [5]: > 20 µM

Cc1n(C(c2ccccc2)c2cc3ccccc3oc2=O)c2ccccc2[n+]1CC(=O)c1ccc(C(F)(F)F)cc1 (stereo not given)
IC50 [1]: 8.15 µM | IC50 [2]: > 20 µM | IC50 [3]: > 20 µM | IC50 [4]: 7.72 µM | IC50 [5]: 9.13 µM

Cc1n(C(c2ccccc2)c2cc3ccccc3oc2=O)c2ccccc2[n+]1CC(=O)c1ccc(-c2ccccc2)cc1 (stereo not given)
IC50 [1]: 2.86 µM | IC50 [2]: 5.1 µM | IC50 [3]: 5.05 µM | IC50 [4]: 2.77 µM | IC50 [5]: 2.88 µM

Cc1cc2c(cc1C)[n+](CC(=O)c1ccc(Br)cc1)cn2C(c1ccccc1)c1cc2ccccc2oc1=O.[Br-] (stereo not given)
IC50 [1]: 2.29 µM | IC50 [2]: 4.89 µM | IC50 [3]: 4.19 µM | IC50 [4]: 2.45 µM | Ratio IC50 [7]: 40 | IC50 [5]: 0.2 µM

Cc1n(C(c2ccccc2)c2cc3ccccc3oc2=O)c2ccccc2[n+]1CC(=O)c1ccc2ccccc2c1 (stereo not given)
IC50 [1]: 2.81 µM | IC50 [2]: 15.8 µM | IC50 [3]: 11.4 µM | IC50 [4]: 8.34 µM | IC50 [5]: 6.02 µM

Cc1cc2c(cc1C)[n+](CC(=O)c1ccccc1)cn2C(c1ccccc1)c1cc2ccccc2oc1=O (stereo not given)
IC50 [1]: 4.17 µM | IC50 [2]: 12.4 µM | IC50 [3]: 7.17 µM | IC50 [4]: 4.81 µM | IC50 [5]: 1.24 µM

Cc1cc2ncn(C(c3ccccc3)c3cc4ccccc4oc3=O)c2cc1C (stereo not given)
IC50 [1]: > 20 µM | IC50 [2]: > 20 µM | IC50 [3]: > 20 µM | IC50 [4]: > 20 µM | IC50 [5]: > 20 µM

Cc1nc2ccccc2n1C(c1ccccc1)c1cc2ccccc2oc1=O (stereo not given)
IC50 [1]: > 20 µM | IC50 [2]: > 20 µM | IC50 [3]: > 20 µM | IC50 [4]: > 20 µM | IC50 [5]: > 20 µM

O=C(C[n+]1ccn(C(c2ccccc2)c2cc3ccccc3oc2=O)c1)c1ccc2ccccc2c1 (stereo not given)
IC50 [1]: 7.27 µM | IC50 [2]: > 20 µM | IC50 [3]: > 20 µM | IC50 [4]: 4.38 µM | IC50 [5]: 8.03 µM

Cc1cc2c(cc1C)[n+](CC(=O)c1ccc(C(F)(F)F)cc1)cn2C(c1ccccc1)c1cc2ccccc2oc1=O (stereo not given)
IC50 [1]: 6.61 µM | IC50 [2]: 11.7 µM | IC50 [3]: 9.5 µM | IC50 [4]: 8.81 µM | IC50 [5]: 8.19 µM

O=C(C[n+]1cn(C(c2ccccc2)c2cc3ccccc3oc2=O)c2ccccc21)c1ccccc1 (stereo not given)
IC50 [1]: 5.1 µM | IC50 [2]: > 20 µM | IC50 [3]: > 20 µM | IC50 [4]: 18.6 µM | IC50 [5]: 6.36 µM

Cc1n(C(c2ccccc2)c2cc3ccccc3oc2=O)c2ccccc2[n+]1CC(=O)c1ccccc1 (stereo not given)
IC50 [1]: > 20 µM | IC50 [2]: > 20 µM | IC50 [3]: > 20 µM | IC50 [4]: > 20 µM | IC50 [5]: > 20 µM

O=C(C[n+]1ccn(C(c2ccccc2)c2cc3ccccc3oc2=O)c1)c1ccc(-c2ccccc2)cc1 (stereo not given)
IC50 [1]: 12.7 µM | IC50 [2]: > 20 µM | IC50 [3]: > 20 µM | IC50 [4]: 5.28 µM | IC50 [5]: > 20 µM

O=C(C[n+]1cn(C(c2ccccc2)c2cc3ccccc3oc2=O)c2ccccc21)c1ccc(Br)cc1 (stereo not given)
IC50 [1]: 1.24 µM | IC50 [2]: 11.9 µM | IC50 [3]: 8.2 µM | IC50 [4]: 5.95 µM | IC50 [5]: 1.65 µM

O=c1oc2ccccc2cc1C(c1ccccc1)n1ccnc1 (stereo not given)
IC50 [1]: > 20 µM | IC50 [2]: > 20 µM | IC50 [3]: > 20 µM | IC50 [4]: > 20 µM | IC50 [5]: > 20 µM

O=C(C[n+]1cn(C(c2ccccc2)c2cc3ccccc3oc2=O)c2ccccc21)c1ccc(-c2ccccc2)cc1.[Br-] (stereo not given)
Ratio IC50 [6]: 10.2 | IC50 [1]: 0.96 µM | IC50 [2]: 7.47 µM | IC50 [3]: 4.7 µM | IC50 [4]: 2.91 µM | Ratio IC50 [7]: 4.9 | IC50 [5]: 1.63 µM

O=c1oc2ccccc2cc1C(c1ccccc1)n1cnc2ccccc21 (stereo not given)
IC50 [1]: > 20 µM | IC50 [2]: > 20 µM | IC50 [3]: > 20 µM | IC50 [4]: > 20 µM | IC50 [5]: > 20 µM

COc1ccc(C(=O)C[n+]2c(C)n(C(c3ccccc3)c3cc4ccccc4oc3=O)c3ccccc32)cc1 (stereo not given)
IC50 [1]: 1.21 µM | IC50 [2]: 8.56 µM | IC50 [3]: 6.92 µM | IC50 [4]: 3.69 µM | IC50 [5]: 3.43 µM
